Test results as given in ChEMBL document CHEMBL1123215, “Arginine-vasopressin analogues with high antidiuretic/vasopressor selectivity. Synthesis, biological activity, and receptor binding affinity of arginine-vasopressin analogues with substitutions in positions 1, 2, 4, 7, and 8” (J Med Chem, 1986).
Positions of bridges follow the written chain, without caps; N, C: chain ends. Non-standard residues stand in square brackets, D forms with d. Residues, ends and D or L forms follow the SMILES beside them. NMeA = CN[C@@H](C)C(=O)O; Mpa = O=C(O)CCS; Sar = CNCC(=O)O

How the values were obtained:
Vasopressin V2 receptor = Vasopressin V2 receptor (Bos taurus, UniProt P48044); test: Binding affinity against plasma membrane from bovine kidney inner medulla; format: tissue-based
Sequence of Vasopressin V2 receptor (P48044 whole entry): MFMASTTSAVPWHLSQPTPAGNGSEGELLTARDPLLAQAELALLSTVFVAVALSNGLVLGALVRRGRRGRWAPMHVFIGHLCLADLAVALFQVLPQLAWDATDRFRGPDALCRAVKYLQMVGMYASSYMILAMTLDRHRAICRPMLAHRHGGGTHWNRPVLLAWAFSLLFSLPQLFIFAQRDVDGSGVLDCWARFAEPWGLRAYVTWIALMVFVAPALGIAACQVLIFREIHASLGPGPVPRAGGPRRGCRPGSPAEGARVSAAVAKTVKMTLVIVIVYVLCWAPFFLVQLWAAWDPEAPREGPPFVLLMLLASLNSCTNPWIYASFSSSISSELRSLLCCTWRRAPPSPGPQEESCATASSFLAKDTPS
In short: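 Competition binding with [3H]AVP to plasma membranes, 30 min incubation; for rat liver membranes the standard medium included bacitracin (1 mg/mL). Apparent KD and slope factor b from weighted nonlinear least-squares fit of displacement curves to logistic curves; [3H]AVP parameters from direct binding. Mean ±SE of two experiments.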

Vasopressin V1 receptor = Vasopressin V1 receptor (Rattus norvegicus, UniProt P48974+P30560); test: Binding affinity against plasma membrane from rat liver
In short: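 Rat liver plasma membranes, competition against [3H]AVP, 30 min incubation, bacitracin (1 mg/mL) in standard medium. Apparent KD and slope factor b from weighted nonlinear least-squares logistic fit of displacement curves; mean ±SE of two experiments.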

Rattus norvegicus [1] = test: Compound was tested for the antidiuretic activity against hydrated anaesthetized rats, after intravenous injection.; format: functional, Urine
In short: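 Hydrated, anaesthetized rats given intravenous injection; effect measured as change in urine conductivity, with arginine-vasopressin as standard.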

Rattus norvegicus [2] = test: Compound was tested for the vasopressor activity against phenoxybenzamine treated rats, after intravenous injection.; format: functional
In short: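 Pressor response measured in rats pretreated with phenoxybenzamine.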

[3] = Ratio of antidiuretic potency vs vasopressor potency; format: functional, Urine
In short: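 Antidiuretic potency from urine conductivity change in hydrated anaesthetized rats after i.v. injection, vasopressor potency in phenoxybenzamine-treated rats, arginine-vasopressin as standard; ratio of the two potencies.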

| Kd (Vasopressin V2 receptor) [nM] | Kd (Vasopressin V1 receptor) [nM] | Structure (SMILES) | Potency (Rattus norvegicus [1]) [IU mg-1] | Potency (Rattus norvegicus [2]) [IU mg-1] | Ratio [3] |
| --- | --- | --- | --- | --- | --- |
| 110 | 110 | C[C@@H](C(=O)N[C@@H](CCCN=C(N)N)C(=O)NCC(N)=O)N(C)C(=O)[C@@H]1CSSC[C@H](N)C(=O)N[C@@H](Cc2ccccc2)C(=O)N[C@@H](Cc2ccccc2)C(=O)N[C@@H](CCC(N)=O)C(=O)N[C@@H](CC(N)=O)C(=O)N1 (H-CFFQNC[NMeA]RG-NH2; disulfide 1-6) [listing 1 of 2 here] | – | – | – |
| – | – | CN(CC(=O)N[C@@H](CCCN=C(N)N)C(=O)NCC(N)=O)C(=O)[C@@H]1CSSC[C@H](N)C(=O)N[C@@H](Cc2ccc(O)cc2)C(=O)N[C@@H](Cc2ccccc2)C(=O)N[C@@H](CCC(N)=O)C(=O)N[C@@H](CC(N)=O)C(=O)N1 | 188 | 3.6 | 52 |
| – | – | N=C(N)NCCC[C@H](NC(=O)[C@@H]1CCCN1C(=O)[C@@H]1CSSC[C@H](N)C(=O)N[C@@H](Cc2ccc(O)cc2)C(=O)N[C@@H](Cc2ccccc2)C(=O)N[C@@H](CCC(N)=O)C(=O)N[C@@H](CC(N)=O)C(=O)N1)C(=O)NCC(N)=O [VASOPRESSIN] | 323 | – | – |
| – | – | CN(CC(=O)N[C@@H](CCCN=C(N)N)C(=O)NCC(N)=O)C(=O)[C@@H]1CSSC[C@H](N)C(=O)N[C@@H](Cc2ccccc2)C(=O)N[C@@H](Cc2ccccc2)C(=O)N[C@@H](CCC(N)=O)C(=O)N[C@@H](CC(N)=O)C(=O)N1 (H-CFFQNC[Sar]RG-NH2; disulfide 1-6) | 39.6 | 0.17 | 230 |
| 9.4 | 110 | CC(C)[C@@H]1NC(=O)[C@H](Cc2ccccc2)NC(=O)[C@H](Cc2ccc(O)cc2)NC(=O)[C@@H](N)CSSC[C@@H](C(=O)N(C)CC(=O)N[C@@H](CCCNC(=N)N)C(=O)NCC(N)=O)NC(=O)[C@H](CC(N)=O)NC1=O (H-CYFVNC[Sar]RG-NH2; disulfide 1-6) | – | – | – |
| 21 | 280 | C[C@@H](C(=O)N[C@H](CCCN=C(N)N)C(=O)NCC(N)=O)N(C)C(=O)[C@@H]1CSSC[C@H](N)C(=O)N[C@@H](Cc2ccc(O)cc2)C(=O)N[C@@H](Cc2ccccc2)C(=O)N[C@@H](CCC(N)=O)C(=O)N[C@@H](CC(N)=O)C(=O)N1 [listing 1 of 2 here] | – | – | – |
| – | – | CN(CC(=O)N[C@H](CCCN=C(N)N)C(=O)NCC(N)=O)C(=O)[C@@H]1CSSC[C@H](N)C(=O)N[C@@H](Cc2ccc(O)cc2)C(=O)N[C@@H](Cc2ccccc2)C(=O)N[C@@H](CCC(N)=O)C(=O)N[C@@H](CC(N)=O)C(=O)N1 [listing 1 of 2 here] | 56 | 0.04 | 1400 |
| 44 | 170 | CN(CC(=O)N[C@@H](CCCNC(=N)N)C(=O)NCC(N)=O)C(=O)[C@@H]1CSSC[C@H](N)C(=O)N[C@@H](Cc2ccccc2)C(=O)N[C@@H](Cc2ccccc2)C(=O)N[C@@H](CCC(N)=O)C(=O)N[C@@H](CC(N)=O)C(=O)N1 (H-CFFQNC[Sar]RG-NH2; disulfide 1-6) | – | – | – |
| – | – | CN(CC(=O)N[C@H](CCCN=C(N)N)C(=O)NCC(N)=O)C(=O)[C@@H]1CSSCCC(=O)N[C@@H](Cc2ccc(O)cc2)C(=O)N[C@@H](Cc2ccccc2)C(=O)N[C@@H](CCC(N)=O)C(=O)N[C@@H](CC(N)=O)C(=O)N1 [listing 1 of 2 here] | 214.5 | 0.01 | 2145 |
| 8.7 | 160 | CN(CC(=O)N[C@H](CCCN=C(N)N)C(=O)NCC(N)=O)C(=O)[C@@H]1CSSCCC(=O)N[C@@H](Cc2ccc(O)cc2)C(=O)N[C@@H](Cc2ccccc2)C(=O)N[C@@H](CCC(N)=O)C(=O)N[C@@H](CC(N)=O)C(=O)N1 [listing 2 of 2 here] | – | – | – |
| – | – | C[C@@H](C(=O)N[C@H](CCCN=C(N)N)C(=O)NCC(N)=O)N(C)C(=O)[C@@H]1CSSC[C@H](N)C(=O)N[C@@H](Cc2ccc(O)cc2)C(=O)N[C@@H](Cc2ccccc2)C(=O)N[C@@H](CCC(N)=O)C(=O)N[C@@H](CC(N)=O)C(=O)N1 [listing 2 of 2 here] | 69 | 0.11 | 630 |
| – | – | CC(C)[C@@H]1NC(=O)[C@H](Cc2ccccc2)NC(=O)[C@H](Cc2ccc(O)cc2)NC(=O)[C@@H](N)CSSC[C@@H](C(=O)N(C)CC(=O)N[C@@H](CCCN=C(N)N)C(=O)NCC(N)=O)NC(=O)[C@H](CC(N)=O)NC1=O (H-CYFVNC[Sar]RG-NH2; disulfide 1-6) | 270 | 34.7 | 8 |
| – | – | C[C@@H](C(=O)N[C@@H](CCCN=C(N)N)C(=O)NCC(N)=O)N(C)C(=O)[C@@H]1CSSC[C@H](N)C(=O)N[C@@H](Cc2ccccc2)C(=O)N[C@@H](Cc2ccccc2)C(=O)N[C@@H](CCC(N)=O)C(=O)N[C@@H](CC(N)=O)C(=O)N1 (H-CFFQNC[NMeA]RG-NH2; disulfide 1-6) [listing 2 of 2 here] | 14.5 | 0.57 | 25 |
| 10 | 420 | CN(CC(=O)N[C@H](CCCN=C(N)N)C(=O)NCC(N)=O)C(=O)[C@@H]1CSSC[C@H](N)C(=O)N[C@@H](Cc2ccc(O)cc2)C(=O)N[C@@H](Cc2ccccc2)C(=O)N[C@@H](CCC(N)=O)C(=O)N[C@@H](CC(N)=O)C(=O)N1 [listing 2 of 2 here] | – | – | – |
| – | – | C[C@@H](C(=O)N[C@@H](CCCN=C(N)N)C(=O)NCC(N)=O)N(C)C(=O)[C@@H]1CSSC[C@H](N)C(=O)N[C@@H](Cc2ccc(O)cc2)C(=O)N[C@@H](Cc2ccccc2)C(=O)N[C@@H](CCC(N)=O)C(=O)N[C@@H](CC(N)=O)C(=O)N1 | 343 | 10.6 | 32 |
| – | – | C[C@@H](C(=O)N[C@H](CCCN=C(N)N)C(=O)NCC(N)=O)N(C)C(=O)[C@@H]1CSSCCC(=O)N[C@@H](Cc2ccc(O)cc2)C(=O)N[C@@H](Cc2ccccc2)C(=O)N[C@@H](CCC(N)=O)C(=O)N[C@@H](CC(N)=O)C(=O)N1 [listing 1 of 2 here] | 368.5 | 0.07 | 5260 |
| 51 | 290 | C[C@@H](C(=O)N[C@H](CCCN=C(N)N)C(=O)NCC(N)=O)N(C)C(=O)[C@@H]1CSSCCC(=O)N[C@@H](Cc2ccc(O)cc2)C(=O)N[C@@H](Cc2ccccc2)C(=O)N[C@@H](CCC(N)=O)C(=O)N[C@@H](CC(N)=O)C(=O)N1 [listing 2 of 2 here] | – | – | – |
| 33 | 310 | CC(C)[C@@H]1NC(=O)[C@H](Cc2ccccc2)NC(=O)[C@H](Cc2ccc(O)cc2)NC(=O)[C@@H](N)CSSC[C@@H](C(=O)N(C)[C@@H](C)C(=O)N[C@@H](CCCNC(=N)N)C(=O)NCC(N)=O)NC(=O)[C@H](CC(N)=O)NC1=O (H-CYFVNC[NMeA]RG-NH2; disulfide 1-6) | – | – | – |
| 9.4 | 53 | CC(C)[C@H]1NC(=O)[C@H](Cc2ccccc2)NC(=O)[C@@H](Cc2ccc(O)cc2)NC(=O)CCSSC[C@@H](C(=O)N(C)[C@@H](C)C(=O)N[C@@H](CCCN=C(N)N)C(=O)NCC(N)=O)NC(=O)[C@H](CC(N)=O)NC1=O | 103 | 0.69 | 150 |
| 1.4 | 27 | CC(C)[C@@H]1NC(=O)[C@H](Cc2ccccc2)NC(=O)[C@H](Cc2ccc(O)cc2)NC(=O)CCSSC[C@@H](C(=O)N(C)CC(=O)N[C@@H](CCCN=C(N)N)C(=O)NCC(N)=O)NC(=O)[C@H](CC(N)=O)NC1=O ([Mpa]YFVNC[Sar]RG-NH2; disulfide 1-6) [listing 1 of 2 here] | – | – | – |
| – | – | CC(C)[C@@H]1NC(=O)[C@H](Cc2ccccc2)NC(=O)[C@H](Cc2ccc(O)cc2)NC(=O)CCSSC[C@@H](C(=O)N(C)CC(=O)N[C@@H](CCCN=C(N)N)C(=O)NCC(N)=O)NC(=O)[C@H](CC(N)=O)NC1=O ([Mpa]YFVNC[Sar]RG-NH2; disulfide 1-6) [listing 2 of 2 here] | 552 | 0.4 | 1380 |
